Several values for one entry are separate records, joined by “and”; a condition that tells them apart may be missing. Identical values can stand only once.
Tested on: U2OS
Experiment: Multiplex assay against U2OS
Assay type: toxicity, cell-based
Details: human
Procedure, shortened: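 Cells stained live at seeding with Hoechst33342, BioTracker Green Microtubule Cytoskeleton Dye, MitoTracker Red and Annexin V Alexa Fluor 680 were imaged on a CQ1 microscope at 37°C and 5% CO2 after compound addition. Their classification by CellPathfinder machine-learning gating ran from Hoechst high-intensity objects versus normal cells, to healthy, pyknosed or fragmented nuclei among normal cells, to mitotic or apoptotic among pyknosed cells. Tubulin, mitochondrial-mass and membrane-permeability phenotypes are per cents of healthy-nucleus cells.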

[1] = 12 h, 1 µM, compound concentration 1 uM
[2] = 12 h, 10 µM, compound concentration 10 uM
[3] = 24 h, 1 µM, compound concentration 1 uM
[4] = 24 h, 10 µM, compound concentration 10 uM
[5] = 48 h, 1 µM, compound concentration 1 uM
[6] = 48 h, 10 µM, compound concentration 10 uM

COc1cc(NC(=O)CCN2CCC(OC(=O)Nc3ccccc3-c3ccccc3)CC2)c(Cl)cc1CNC[C@H](O)c1ccc(O)c2[nH]c(=O)ccc12 [BATEFENTEROL]
Population Apoptotic (%) [1]: 68% and 85%
Population Fragmented Nuclei (%) [1]: 29% and 14%
Population Healthy Nuclei (%) [1]: 49% and 78%
Population Hoechst High Intensity Objects (%) [1]: 4% and 1%
Population Membrane Permeable-Phenotype (%) [1]: 5% and 9%
Population Mitochondria Different-Phenotype (%) [1]: 5% and 6%
Population Mitotic Cells (%) [1]: 31% and 14%
Population Normal (%) [1]: 95% and 98%
Population Pyknosed Nuclei (%) [1]: 21% and 7%
Population Tubulin-Different-Phenotype (%) [1]: 4% and 7%
Total Cell Count [1]: 159 and 98
Population Apoptotic (%) [2]: 72% and 88%
Population Fragmented Nuclei (%) [2]: 37% and 18%
Population Healthy Nuclei (%) [2]: 44% and 59%
Population Hoechst High Intensity Objects (%) [2]: 6% and 7%
Population Membrane Permeable-Phenotype (%) [2]: 60% and 57%
Population Mitochondria Different-Phenotype (%) [2]: 67% and 95%
Population Mitotic Cells (%) [2]: 27% and 11%
Population Normal (%) [2]: 93% and 92%
Population Pyknosed Nuclei (%) [2]: 18% and 22%
Population Tubulin-Different-Phenotype (%) [2]: 75% and 97%
Total Cell Count [2]: 196 and 82
Population Apoptotic (%) [3]: 74% and 100%
Population Fragmented Nuclei (%) [3]: 27% and 12%
Population Healthy Nuclei (%) [3]: 55% and 75%
Population Hoechst High Intensity Objects (%) [3]: 2% and 1%
Population Membrane Permeable-Phenotype (%) [3]: 9% and 5%
Population Mitochondria Different-Phenotype (%) [3]: 9% and 6%
Population Mitotic Cells (%) [3]: 25% and 0%
Population Normal (%) [3]: 97% and 98%
Population Pyknosed Nuclei (%) [3]: 17% and 11%
Population Tubulin-Different-Phenotype (%) [3]: 5% and 2%
Total Cell Count [3]: 182 and 103
Population Apoptotic (%) [4]: 79% and 73%
Population Fragmented Nuclei (%) [4]: 38% and 29%
Population Healthy Nuclei (%) [4]: 38% and 42%
Population Hoechst High Intensity Objects (%) [4]: 4% and 9%
Population Membrane Permeable-Phenotype (%) [4]: 32% and 52%
Population Mitochondria Different-Phenotype (%) [4]: 59% and 91%
Population Mitotic Cells (%) [4]: 20% and 26%
Population Normal (%) [4]: 95% and 90%
Population Pyknosed Nuclei (%) [4]: 22% and 27%
Population Tubulin-Different-Phenotype (%) [4]: 44% and 91%
Total Cell Count [4]: 199 and 93
Population Apoptotic (%) [5]: 82% and 85%
Population Fragmented Nuclei (%) [5]: 26% and 17%
Population Healthy Nuclei (%) [5]: 54% and 64%
Population Hoechst High Intensity Objects (%) [5]: 3% and 4%
Population Membrane Permeable-Phenotype (%) [5]: 3%
Population Mitochondria Different-Phenotype (%) [5]: 5% and 1%
Population Mitotic Cells (%) [5]: 17% and 14%
Population Normal (%) [5]: 96% and 95%
Population Pyknosed Nuclei (%) [5]: 19% and 17%
Population Tubulin-Different-Phenotype (%) [5]: 3% and 1%
Total Cell Count [5]: 242 and 123
Population Apoptotic (%) [6]: 92% and 94%
Population Fragmented Nuclei (%) [6]: 41% and 29%
Population Healthy Nuclei (%) [6]: 39% and 32%
Population Hoechst High Intensity Objects (%) [6]: 6% and 10%
Population Membrane Permeable-Phenotype (%) [6]: 31% and 38%
Population Mitochondria Different-Phenotype (%) [6]: 43% and 70%
Population Mitotic Cells (%) [6]: 7% and 5%
Population Normal (%) [6]: 93% and 89%
Population Pyknosed Nuclei (%) [6]: 18% and 37%
Population Tubulin-Different-Phenotype (%) [6]: 23% and 48%
Total Cell Count [6]: 221 and 105

CC(N)C1CCC(C(=O)Nc2ccncc2)CC1 (stereo not given)
Population Apoptotic (%) [1]: 33.33% and 18.75%
Population Fragmented Nuclei (%) [1]: 1.02% and 1.57%
Population Healthy Nuclei (%) [1]: 90.39% and 81.68%
Population Hoechst High Intensity Objects (%) [1]: 0%
Population Membrane Permeable-Phenotype (%) [1]: 0.68% and 1.28%
Population Mitochondria Different-Phenotype (%) [1]: 0.68% and 3.21%
Population Mitotic Cells (%) [1]: 66.67% and 81.25%
Population Normal (%) [1]: 100%
Population Pyknosed Nuclei (%) [1]: 8.59% and 16.75%
Population Tubulin-Different-Phenotype (%) [1]: 0.23% and 0.64%
Total Cell Count [1]: 489 and 191
Population Apoptotic (%) [2]: 31.03% and 27.78%
Population Fragmented Nuclei (%) [2]: 0.73% and 1.2%
Population Healthy Nuclei (%) [2]: 92.2% and 87.95%
Population Hoechst High Intensity Objects (%) [2]: 0%
Population Membrane Permeable-Phenotype (%) [2]: 1.32% and 1.37%
Population Mitochondria Different-Phenotype (%) [2]: 0% and 11.64%
Population Mitotic Cells (%) [2]: 68.97% and 72.22%
Population Normal (%) [2]: 100%
Population Pyknosed Nuclei (%) [2]: 7.07% and 10.84%
Population Tubulin-Different-Phenotype (%) [2]: 0.79% and 0.68%
Total Cell Count [2]: 410 and 166
Population Apoptotic (%) [3]: 41.18% and 41.67%
Population Fragmented Nuclei (%) [3]: 2.2% and 3.47%
Population Healthy Nuclei (%) [3]: 90.32% and 87.26%
Population Hoechst High Intensity Objects (%) [3]: 0%
Population Membrane Permeable-Phenotype (%) [3]: 0.65% and 1.33%
Population Mitochondria Different-Phenotype (%) [3]: 0.16% and 3.1%
Population Mitotic Cells (%) [3]: 58.82% and 58.33%
Population Normal (%) [3]: 100%
Population Pyknosed Nuclei (%) [3]: 7.48% and 9.27%
Population Tubulin-Different-Phenotype (%) [3]: 0.81% and 0.88%
Total Cell Count [3]: 682 and 259
Population Apoptotic (%) [4]: 32.08% and 28.57%
Population Fragmented Nuclei (%) [4]: 1.38% and 0%
Population Healthy Nuclei (%) [4]: 89.48% and 85.29%
Population Hoechst High Intensity Objects (%) [4]: 0%
Population Membrane Permeable-Phenotype (%) [4]: 0.19% and 1.48%
Population Mitochondria Different-Phenotype (%) [4]: 0.19% and 6.9%
Population Mitotic Cells (%) [4]: 67.92% and 71.43%
Population Normal (%) [4]: 100%
Population Pyknosed Nuclei (%) [4]: 9.14% and 14.71%
Population Tubulin-Different-Phenotype (%) [4]: 0.19% and 0.49%
Total Cell Count [4]: 580 and 238
Population Apoptotic (%) [5]: 48.51% and 53.33%
Population Fragmented Nuclei (%) [5]: 2.96% and 2.17%
Population Healthy Nuclei (%) [5]: 89.37% and 88.07%
Population Hoechst High Intensity Objects (%) [5]: 0%
Population Membrane Permeable-Phenotype (%) [5]: 1.02% and 1.48%
Population Mitochondria Different-Phenotype (%) [5]: 0.08% and 2.46%
Population Mitotic Cells (%) [5]: 51.49% and 46.67%
Population Normal (%) [5]: 100%
Population Pyknosed Nuclei (%) [5]: 7.67% and 9.76%
Population Tubulin-Different-Phenotype (%) [5]: 0.51% and 0.25%
Total Cell Count [5]: 1317 and 461
Population Apoptotic (%) [6]: 45.33% and 46.15%
Population Fragmented Nuclei (%) [6]: 3.3% and 1%
Population Healthy Nuclei (%) [6]: 89.84% and 86%
Population Hoechst High Intensity Objects (%) [6]: 0.18% and 0%
Population Membrane Permeable-Phenotype (%) [6]: 0.82% and 1.45%
Population Mitochondria Different-Phenotype (%) [6]: 0.1% and 4.94%
Population Mitotic Cells (%) [6]: 54.67% and 53.85%
Population Normal (%) [6]: 99.82% and 100%
Population Pyknosed Nuclei (%) [6]: 6.87% and 13%
Population Tubulin-Different-Phenotype (%) [6]: 0.1% and 0.29%
Total Cell Count [6]: 1094 and 400

Cn1cc(C(=O)OCC2CCN(CCNS(C)(=O)=O)CC2)c2ccccc21
Population Apoptotic (%) [1]: 73% and 77%
Population Fragmented Nuclei (%) [1]: 27% and 20%
Population Healthy Nuclei (%) [1]: 63% and 71%
Population Hoechst High Intensity Objects (%) [1]: 3% and 0%
Population Membrane Permeable-Phenotype (%) [1]: 7% and 13%
Population Mitochondria Different-Phenotype (%) [1]: 4% and 5%
Population Mitotic Cells (%) [1]: 26% and 22%
Population Normal (%) [1]: 96% and 100%
Population Pyknosed Nuclei (%) [1]: 8%
Population Tubulin-Different-Phenotype (%) [1]: 5% and 6%
Total Cell Count [1]: 226 and 110
Population Apoptotic (%) [2]: 53% and 57%
Population Fragmented Nuclei (%) [2]: 36% and 18%
Population Healthy Nuclei (%) [2]: 58% and 76%
Population Hoechst High Intensity Objects (%) [2]: 0% and 1%
Population Membrane Permeable-Phenotype (%) [2]: 10% and 17%
Population Mitochondria Different-Phenotype (%) [2]: 5% and 13%
Population Mitotic Cells (%) [2]: 46% and 42%
Population Normal (%) [2]: 99% and 98%
Population Pyknosed Nuclei (%) [2]: 5%
Population Tubulin-Different-Phenotype (%) [2]: 5% and 9%
Total Cell Count [2]: 252 and 137
Population Apoptotic (%) [3]: 95% and 100%
Population Fragmented Nuclei (%) [3]: 26% and 17%
Population Healthy Nuclei (%) [3]: 65% and 78%
Population Hoechst High Intensity Objects (%) [3]: 2% and 0%
Population Membrane Permeable-Phenotype (%) [3]: 4% and 10%
Population Mitochondria Different-Phenotype (%) [3]: 2% and 5%
Population Mitotic Cells (%) [3]: 4% and 0%
Population Normal (%) [3]: 97% and 100%
Population Pyknosed Nuclei (%) [3]: 8% and 4%
Population Tubulin-Different-Phenotype (%) [3]: 3% and 6%
Total Cell Count [3]: 263 and 144
Population Apoptotic (%) [4]: 92% and 64%
Population Fragmented Nuclei (%) [4]: 33% and 16%
Population Healthy Nuclei (%) [4]: 61% and 73%
Population Hoechst High Intensity Objects (%) [4]: 2% and 1%
Population Membrane Permeable-Phenotype (%) [4]: 11% and 12%
Population Mitochondria Different-Phenotype (%) [4]: 5% and 8%
Population Normal (%) [4]: 97% and 98%
Population Pyknosed Nuclei (%) [4]: 4% and 9%
Population Tubulin-Different-Phenotype (%) [4]: 4% and 8%
Total Cell Count [4]: 281 and 150
Population Apoptotic (%) [5]: 91% and 57%
Population Fragmented Nuclei (%) [5]: 20% and 13%
Population Healthy Nuclei (%) [5]: 69% and 75%
Population Hoechst High Intensity Objects (%) [5]: 1% and 2%
Population Membrane Permeable-Phenotype (%) [5]: 8% and 6%
Population Mitochondria Different-Phenotype (%) [5]: 3% and 5%
Population Normal (%) [5]: 98% and 97%
Population Pyknosed Nuclei (%) [5]: 9% and 10%
Population Tubulin-Different-Phenotype (%) [5]: 5% and 4%
Total Cell Count [5]: 372 and 182
Population Apoptotic (%) [6]: 88% and 75%
Population Healthy Nuclei (%) [6]: 58% and 79%
Population Hoechst High Intensity Objects (%) [6]: 1% and 3%
Population Membrane Permeable-Phenotype (%) [6]: 9% and 13%
Population Mitochondria Different-Phenotype (%) [6]: 4% and 6%
Population Mitotic Cells (%) [6]: 11% and 25%
Population Normal (%) [6]: 98% and 97%
Population Pyknosed Nuclei (%) [6]: 10%
Population Tubulin-Different-Phenotype (%) [6]: 7% and 5%
Total Cell Count [6]: 341 and 200
